Consider 36 compounds from ChEMBL document CHEMBL1949667, “Development of small-molecule probes that selectively kill cells induced to express mutant RAS” (Bioorg Med Chem Lett, 2012).

Converted amounts (≈) assume the structure as drawn. The source made the active and inactive calls. No cut-off for these calls is given here.

A short description of series [1]: Cytotoxicity against human BJeLR cells expressing HRAS G12V mutant after 48 hrs by alamar blue assay. The class given is functional, cell-based. The gist of the method:
(§1)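 BJ fibroblast lines: BJeLR (hTERT, SV40 large and small T, HRASV12) and DRD (hTERT, SV40 small T, dominant-negative p53, cyclin D1, mutant CDK4, HRASV12), grown in DMEM/M199/heat-inactivated FBS for ≤20 passages. Compounds were taken from DMSO into medium as 2-fold serial dilutions. 1000 cells/well were exposed for 48 h at 37°C, 5% CO2. Alamar Blue was added for 16 h, then fluorescence read at excitation 544, emission 590.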
On the technique in general: The colour change of resazurin is a common sign of viable cells or microbes.

Series [2] is described as follows: Selectivity ratio of IC50 for human BJeH-LT cells to IC50 for human BJeLR cells. The format is ADME, cell-based. The note with it: BJeH-LT cells versus BJeLR cells, read-out: Ratio IC50.
A short description of series [3]: Cytotoxicity against human BJeH-LT cells after 48 hrs by alamar blue assay. The class given is cell-based. Put shortly:
(§2)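 Cells grown in DMEM/M199 with heat-inactivated FBS at 37°C, 5% CO2, ≤20 passages. Compounds in DMSO diluted into medium, then 2-fold serial dilutions in medium; 1000 cells/well treated for 48 h. Viability read by adding Alamar Blue (50% in growth medium), incubating 16 h, then fluorescence at 544 excitation/590 emission; concentration-response curves generated.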

The next series concerns MEF. Description: Cytotoxicity against MEF expressing K-rasG12D after 48 hrs by CellTiter-Glo assay. The format is functional, cell-based. The conditions noted are these: Mus musculus. A general note: ATP-based viability assays read luminescence as a measure of living cells.
The next series concerns BJeH-LT. Description: Cytotoxicity against human BJeH-LT cells up to 20 ug/ml after 48 hrs by alamar blue assay. The class given is functional, cell-based. Put shortly: as §2
The next series has as its system BJeLR. The series is described as follows: Cytotoxicity against human BJeLR cells up to 20 ug/ml after 48 hrs by alamar blue assay. The format is functional, cell-based. Put shortly: as §2
Series [4] is described as follows: Aqueous solubility of the compound. The format is physicochemical.
Series [5] in a line: Cytotoxicity against human BJeH cells after 48 hrs by alamar blue assay. The format is cell-based.
Another series has as its system BJ. Description: Cytotoxicity against human BJ cells expressing HRAS G12V mutant with alternative oncogenic constructs after 48 hrs by alamar blue assay. The format is functional, cell-based. Put shortly: as §1
Series [6] in a line: (§3) Selectivity ratio of IC50 for human BJeH cells to IC50 for human BJeLR cells. The format is ADME, cell-based. The note with it: BJeH cells versus BJeLR cells, read-out: Ratio IC50.
The nature of series [7]: as §3. The note with it: BJeH cells versus BJeLR cells, read-out: Ratio IC50. The format is ADME, cell-based. This is another data set of the same source.
Series [8] is described as follows: Drug degradation in PBS assessed as racemisation after 48 hrs by HPLC/MS analysis. The class given is physicochemical. The conditions noted are these: buffer.
Series [9] in a line: Drug degradation in PBS/DMSO assessed as GSH-adduct formation after 1 hr in the presence of GSH and triethylamine. The class given is physicochemical. The note with it: buffer.

The IC50 is the point on the concentration scale where inhibition reaches its midpoint. In series [1], `COC(=O)c1ccc(C2c3[nH]c4ccccc4c3C[C@@H](C(=O)OC)N2C(=O)CCl)cc1` (stereo partly specified) showed a half-maximal inhibitory concentration (IC50) of 100 nM. Further, the selectivity ratio in [2] was 8.

With `Cc1onc(C(=O)N2CCN(C(c3ccccc3)c3ccccc3)CC2)c1[N+](=O)[O-]`, the IC50 worked out at 4970 nM in [3] and 1030 nM in series [1]. The selectivity ratio in series [2] amounted to 4.8.

The compound `C[C@H](CN1CCCC1)C(=O)c1ccc(C(F)(F)F)cc1` [LANPERISONE] registered an IC50 in the series on MEF of 4 µM.

For the compound `Cc1onc(C(=O)N2CCN(Cc3ccccc3)CC2)c1[N+](=O)[O-]`, the inhibition result in the series on BJeH-LT and with BJeLR was “inactive” each time.

As to `O=C(c1cc([N+](=O)[O-])ccn1)N1CCN(C(c2ccccc2)c2ccccc2)CC1`, the IC50 in series [3] came out at 49700 nM; in series [1] it was 37300 nM. Further, the selectivity ratio in [2] was found to be 1.33.

The term solubility denotes the dissolved amount per volume that the medium holds. In turn, `Cc1onc(C(=O)N2CCN(C(c3ccncc3)c3ccncc3)CC2)c1[N+](=O)[O-]` showed a solubility in series [4] (buffer) greater than 500 µM. The inhibition result with BJeH-LT and in the series with BJeLR was “inactive” each time.

As for `Cc1onc(C(=O)NCCNC(c2ccccc2)c2ccccc2)c1[N+](=O)[O-]`, 21600 nM corresponded to half-maximal inhibition in [1] (IC50). Further, in the series with BJeH-LT, the inhibition entry was “inactive”.

Take `COc1ccc(N(C(=O)CCl)C(C)(C)C(=O)NCCc2ccccc2)cc1Cl`: the concentration for half-maximal inhibition (IC50) worked out at 127 nM in [3] and 58 nM in [1]. Further, the selectivity ratio in series [2] amounted to 2.2.

Regarding `COc1ccc(N(C(=O)CCl)C(C(=O)NCCc2ccccc2)c2ccc(Cl)s2)cc1Cl` (racemic), the IC50 amounted to 133 nM in [3] and 61 nM in series [1]. Also, the selectivity ratio in series [2] was 2.2.

Turning to `O=C(c1n[nH]cc1[N+](=O)[O-])N1CCN(C(c2ccccc2)c2ccccc2)CC1`, the inhibition result in the series with BJeH-LT and in the series on BJeLR was “inactive” in each case.

As to `Cc1onc(C(=O)N2CCN(C(c3ccccc3)c3ccc(Cl)cc3)CC2)c1[N+](=O)[O-]` (racemic), the half-maximal inhibitory concentration (IC50) in [3] is 510 nM; in [1], 129 nM. Also, in series [2], the selectivity ratio came out at 4.

Regarding `COc1ccc(C(c2ccc(OC)cc2)N2CCN(C(=O)c3noc(C)c3[N+](=O)[O-])CC2)cc1`, the figures for the IC50 in series [3] and in [1] were 5320 nM and 1570 nM, respectively. Besides, the selectivity ratio in series [2] was 3.4.

With `Cc1onc(C(=O)N2CCN(C(c3ccc(Cl)cc3)c3ccc(Cl)cc3)CC2)c1[N+](=O)[O-]`, the IC50 in series [5] was 628 nM; in [3] it was 272 nM; in series [1], 71 nM; in the series on BJ it was 107 nM. In addition, the figures for the selectivity ratio in series [2], in series [6] and in series [7] were 3.9, 4 and 4, respectively.

For the compound `COc1ccc(N(C(=O)CCl)C(C(=O)NCCc2ccccc2)c2nc(C)cs2)cc1Cl` (racemic), the IC50 in [3] is 19800 nM; in [1] it was 8260 nM. In series [2], the selectivity ratio came to 2.4.

Turning to `COc1ccc(N(C(=O)CCl)C(C(=O)NCc2ccccc2)c2cccs2)cc1Cl` (racemic), the half-maximal inhibitory concentration (IC50) in [3] amounted to 179 nM; in series [1], 75 nM. Moreover, the selectivity ratio in series [2] was determined as 2.4.

On to `COc1ccc(N(CC(=O)NCCc2ccccc2)C(=O)CCl)cc1Cl`, for which the IC50 is 531 nM in series [3] and 231 nM in series [1]. Also, the selectivity ratio in series [2] turned out to be 2.3.

With `Cc1onc(C(=O)N2CCN(C(c3ccc(F)cc3)c3ccc(F)cc3)CC2)c1[N+](=O)[O-]`, the IC50 in [3] is 757 nM; in [1] it was 183 nM. Besides, in [2], the selectivity ratio turned out to be 4.1.

On to `CCC(=O)N1CCN(C(=O)c2noc(C)c2[N+](=O)[O-])CC1`, for which the inhibition entry in the series on BJeH-LT and in the series on BJeLR was “inactive” each time.

Turning to `COc1ccc(N(C(=O)CCl)C(C(=O)NCCc2ccccc2)C(C)C)cc1Cl` (racemic), the IC50 in series [3] is 1300 nM; in series [1], 895 nM. The selectivity ratio in series [2] was 1.5.

`Cc1onc(C(=O)N2CCOCC2)c1[N+](=O)[O-]`: the inhibition entry in the series on BJeH-LT and with BJeLR was “inactive” throughout.

In the case of `Cn1ncc([N+](=O)[O-])c1C(=O)N1CCN(C(c2ccccc2)c2ccccc2)CC1`, the inhibition result with BJeH-LT and with BJeLR was “inactive” in each case.

For `Cn1cc([N+](=O)[O-])c(C(=O)N2CCN(C(c3ccccc3)c3ccccc3)CC2)n1`, the inhibition result in the series on BJeH-LT and with BJeLR was “inactive” in each case.

Regarding `Cc1onc(C(=O)NCc2ccc(F)cc2)c1[N+](=O)[O-]`, the inhibition result in the series with BJeH-LT and in the series with BJeLR was “inactive” in each case.

`O=C(c1ccc([N+](=O)[O-])o1)N1CCN(C(c2ccccc2)c2ccccc2)CC1` had a half-maximal inhibitory concentration (IC50) in [3] of 18900 nM. Further, in the series on BJeLR, the inhibition result was “inactive”.

`COc1ccc(N(C(=O)CCl)C(C(=O)NCS(=O)(=O)c2ccc(C)cc2)c2cccs2)cc1Cl` (racemic): the solubility in series [4] (aqueous, read-out: solubility) is less than 1 µM. Besides, the half-inhibitory concentration (IC50) in [3] was 208 nM; in [1], 89 nM.

With `COc1ccc(N(C(=O)CCl)C(C(=O)NCCc2ccccc2)C2CCCCC2)cc1Cl` (racemic), the values for the IC50 in series [3] and in series [1] were 1180 nM and 505 nM, respectively. Further, the selectivity ratio in series [2] stood at 2.3.

In the case of `COc1ccc(N(C(=O)CCl)C(C(=O)NCn2nnc3ccccc32)c2cccs2)cc1Cl` (racemic), the half-maximal inhibitory concentration (IC50) in series [3] came out at 242 nM; in series [1], 102 nM.

With `Cc1onc(C(=O)N2CCCN(C(c3ccccc3)c3ccccc3)CC2)c1[N+](=O)[O-]`, the IC50 was 2790 nM in [3] and 773 nM in series [1]. Moreover, the selectivity ratio in series [2] turned out to be 3.6.

`COc1cccc(N(C(=O)CCl)C(C(=O)NCCc2ccccc2)c2cccs2)c1` (racemic): the IC50 in series [3] is 2400 nM; in series [1] it was 170 nM. In [2], the selectivity ratio was determined as 14.

For `Cc1ccc(C(=O)N2CCN(C(c3ccccc3)c3ccccc3)CC2)c([N+](=O)[O-])c1`, the inhibition result with BJeH-LT and in the series on BJeLR was “inactive” throughout.

With `COc1ccccc1N1CCN(C(=O)c2noc(C)c2[N+](=O)[O-])CC1`, the inhibition result with BJeH-LT and with BJeLR was “inactive” in each case.

Consider `COc1ccc(N(C(=O)CCl)C(C(=O)NC2CCCCC2)c2cccs2)cc1Cl` (racemic), for which the IC50 turned out to be 270 nM in [3] and 113 nM in series [1]. Besides, in series [2], the selectivity ratio came out at 2.4.

On to `COc1ccc(N(C(=O)CCl)C(C(=O)NCCc2ccccc2)c2cccs2)cc1Cl` (racemic), for which the solubility in [4] (aqueous, read-out: solubility) worked out at 16 µM (≈ 7.64 µg/mL). Moreover, the half-inhibitory concentration (IC50) in series [5] came out at 2400 nM; in series [3] it was 578 nM; in series [1], 25 nM; in the series with BJ it was 34 nM. In addition, the Drug degradation entry was “Not Active” in series [8] and “Active” in series [9].

As for `COc1ccc(N(C(=O)CCl)C(C(=O)NCCc2ccccc2)c2cccs2)cc1` (racemic), the figures for the IC50 in series [3] and in series [1] were 1700 nM and 220 nM, respectively. In addition, the selectivity ratio in [2] came to 7.8.

The compound `Cc1onc(C(=O)N2CCN(C(c3ccccn3)c3ccccn3)CC2)c1[N+](=O)[O-]` gave a solubility in [4] (buffer) greater than 500 µM. The inhibition result with BJeH-LT and in the series on BJeLR was “inactive” throughout.

On to `O=C(NCCc1ccccc1)C(c1cccs1)N(C(=O)CCl)c1cccc(Cl)c1` (racemic), for which the IC50 in series [3] came out at 331 nM; in series [1], 156 nM. The selectivity ratio in series [2] worked out at 2.1.
